# Assay results: paper PMC4687050 (Nature chemical biology, 2014)
# “Also recorded” adds a separate entry of the source.
# Assays:
# CSNK2A2 = CSNK2A2 (Homo sapiens, UniProt P19784); test: Enzymatic IC50 assay; format: biochemical
# MDA-MB 231 cells = test: Growth of cells with doxycycline-induced BRCA2 shRNA depletion; format: cell-based, human
# Procedure, shortened: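 MDA-MB-231 cells carrying a doxycycline-inducible BRCA2 shRNA were seeded at 2500 cells/well in DMEM/10% FBS with penicillin/streptomycin and treated with ERK inhibitors over a concentration range. Cell number was read after 2 h in resazurin-containing medium, by fluorescence at 590 nm.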
# ERK2 = ERK2 (Homo sapiens, UniProt P28482); test: Isothermal titration calorimetry; format: binding; conditions: ITC
# Sequence of ERK2 (P28482 whole entry): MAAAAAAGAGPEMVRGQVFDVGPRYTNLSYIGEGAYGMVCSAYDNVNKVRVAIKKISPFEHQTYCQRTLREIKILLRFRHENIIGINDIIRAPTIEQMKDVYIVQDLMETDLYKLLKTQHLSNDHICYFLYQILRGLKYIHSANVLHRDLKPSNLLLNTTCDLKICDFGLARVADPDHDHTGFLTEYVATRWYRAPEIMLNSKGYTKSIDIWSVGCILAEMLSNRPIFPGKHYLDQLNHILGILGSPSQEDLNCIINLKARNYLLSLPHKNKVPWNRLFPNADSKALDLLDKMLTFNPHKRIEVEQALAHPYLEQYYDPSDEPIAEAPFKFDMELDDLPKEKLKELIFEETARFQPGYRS
# ERK2 mutants = test: Bio-layer interferometry binding kinetics on ERK2 mutants; set-up: species or system human
# HEK293T cells = test: Cell survival of BRCA2 siRNA knock-down cells; format: cell-based, human
# Procedure, shortened: (§1)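 HEK293T cells were reverse-transfected with 40 nM siRNA per plate (Dharmafect 1), with GFP siRNA as control, then reseeded after overnight incubation. They were transfected again on day 3. For the RAD51 arm, knockdown was verified by Western blot at 12 h and day 6, with six-day compound exposure. Cells were grown in DMEM/10% FBS; viability was read by resazurin incubation for 2 h, fluorescence at 590 nm.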
# [1] = target: Cdc2-like kinase 2 (CLK2) (Homo sapiens, UniProt P49760); test: Enzymatic IC50 assay; format: biochemical
# Sequence of Cdc2-like kinase 2 (CLK2) (P49760 whole entry): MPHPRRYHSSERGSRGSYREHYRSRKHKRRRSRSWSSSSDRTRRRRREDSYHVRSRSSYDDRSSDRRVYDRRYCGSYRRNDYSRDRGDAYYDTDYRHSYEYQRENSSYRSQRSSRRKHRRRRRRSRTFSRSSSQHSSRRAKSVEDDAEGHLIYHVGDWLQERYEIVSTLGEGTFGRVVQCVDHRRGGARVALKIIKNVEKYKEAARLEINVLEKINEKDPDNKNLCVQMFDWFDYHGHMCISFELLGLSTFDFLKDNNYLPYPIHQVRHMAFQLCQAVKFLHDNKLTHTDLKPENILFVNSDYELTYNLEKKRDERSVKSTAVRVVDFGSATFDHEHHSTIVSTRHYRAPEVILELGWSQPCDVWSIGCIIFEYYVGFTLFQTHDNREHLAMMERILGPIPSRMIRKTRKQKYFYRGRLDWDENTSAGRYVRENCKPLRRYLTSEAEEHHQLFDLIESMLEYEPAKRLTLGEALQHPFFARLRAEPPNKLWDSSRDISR
# ERK1 [2] = target: T1, ERK1 (Homo sapiens, UniProt P27361); test: Isothermal titration calorimetry; format: binding; conditions: ITC
# T1 sequence (P27361 whole entry): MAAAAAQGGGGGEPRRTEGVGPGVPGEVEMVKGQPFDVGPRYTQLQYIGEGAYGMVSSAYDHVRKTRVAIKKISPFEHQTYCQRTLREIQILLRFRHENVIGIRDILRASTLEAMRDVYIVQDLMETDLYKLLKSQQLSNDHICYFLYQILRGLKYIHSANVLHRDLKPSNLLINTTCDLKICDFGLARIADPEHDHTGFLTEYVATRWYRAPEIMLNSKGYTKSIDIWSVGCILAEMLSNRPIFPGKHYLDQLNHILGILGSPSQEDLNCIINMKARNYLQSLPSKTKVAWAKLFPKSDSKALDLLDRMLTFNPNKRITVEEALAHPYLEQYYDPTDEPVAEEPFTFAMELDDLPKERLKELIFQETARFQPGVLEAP
# [3] = system: CLK1, CLK2, JNK2, CSNK2A1/A2, DRAK1 and TTK; test: Bio-layer interferometry binding kinetics on off-targets; set-up: species or system human; conditions: BLI, 25 °C
# Procedure, shortened: (§2)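 Kinetics by bio-layer interferometry at 25 °C in 20 mM HEPES pH 7.5, 150 mM NaCl, 0.5 mM TCEP. Biotinylated kinases were captured on streptavidin biosensors. Association and dissociation phases ran 600 s each over several compound concentrations. Controls were protein-coated sensors without compound and uncoated sensors with compound. Data were double-referenced and fitted for binding constants.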
# JNK3 = JNK3 (Homo sapiens, UniProt P53779); test: Enzymatic IC50 assay; format: biochemical
# Sequence of JNK3 (P53779 whole entry): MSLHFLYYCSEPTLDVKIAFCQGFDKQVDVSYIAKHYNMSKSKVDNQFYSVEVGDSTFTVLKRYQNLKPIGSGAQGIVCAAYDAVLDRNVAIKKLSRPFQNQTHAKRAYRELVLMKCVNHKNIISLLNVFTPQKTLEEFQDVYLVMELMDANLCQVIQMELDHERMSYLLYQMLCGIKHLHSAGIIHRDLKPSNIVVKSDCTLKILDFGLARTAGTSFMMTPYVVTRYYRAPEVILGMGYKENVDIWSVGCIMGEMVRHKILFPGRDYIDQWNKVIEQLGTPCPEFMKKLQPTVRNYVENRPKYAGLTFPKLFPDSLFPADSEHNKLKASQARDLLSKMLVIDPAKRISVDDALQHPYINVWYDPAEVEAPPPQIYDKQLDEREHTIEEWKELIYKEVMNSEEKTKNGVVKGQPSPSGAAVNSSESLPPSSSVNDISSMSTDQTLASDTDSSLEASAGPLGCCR
# ERK1/2 = test: Bio-layer interferometry binding kinetics; set-up: species or system human; conditions: BLI, 25 °C
# Procedure, shortened: as §2
# V-C8 cells = test: Cell viability of BRCA2-deficient versus BRCA2-complemented cells; format: cell-based, hamster; conditions: three-day exposure
# Procedure, shortened: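 They were exposed to test compound for three days over a concentration range, then incubated 2 h in resazurin-containing medium; fluorescence was read at 590 nm.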
# ERK1 [4] = target: T1, ERK1; test: Enzymatic IC50 assay; format: biochemical
# [5] = system: HEK293T cells lacking RAD51; test: Cell viability of RAD51 siRNA-depleted cells; format: cell-based, human; conditions: six-day exposure
# Procedure, shortened: as §1
# [6] = system: MDA-MB-231 cells (pERK, pRSK1, pETS1); test: ERK signalling after inhibitor wash-out, Western blotting; format: cell-based, human; conditions: 500 nM for 4 hours
# Procedure, shortened: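 MDA-MB-231 cells in DMEM/10% FBS with penicillin/streptomycin were treated with ERK inhibitor for 4 h, washed twice in PBS and released into fresh medium for 0.5, 1 and 2 h. Cells were trypsinised and lysed in SDS loading buffer with sonication. Equal protein was immunoblotted for pERK, pRSK and pETS1, with total ERK1/2, GAPDH or α-tubulin as loading controls. Band intensities were normalised to DMSO-treated cells.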
# Sequence of CSNK2A2 (P19784 whole entry): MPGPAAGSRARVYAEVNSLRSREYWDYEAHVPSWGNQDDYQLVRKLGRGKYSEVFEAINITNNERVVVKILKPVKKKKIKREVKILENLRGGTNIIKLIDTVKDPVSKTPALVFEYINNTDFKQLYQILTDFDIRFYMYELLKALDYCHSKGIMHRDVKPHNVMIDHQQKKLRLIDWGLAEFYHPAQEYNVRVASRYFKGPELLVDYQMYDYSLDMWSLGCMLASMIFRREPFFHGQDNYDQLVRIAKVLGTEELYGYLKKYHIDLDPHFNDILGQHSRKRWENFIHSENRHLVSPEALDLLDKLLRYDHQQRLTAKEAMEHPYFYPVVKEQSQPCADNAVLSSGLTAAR
smiles,measurement,setting,value
O=C(Nc1ccc2[nH]nc(-c3ccncc3)c2c1)[C@@H]1CCN(CC(=O)N2CCN(c3ccc(-c4ncccn4)cc3)CC2)C1 [SCH772984],IC50 in the enzymatic assay,CSNK2A2,no activity
same,sensitization by BRCA2 knockdown,MDA-MB 231 cells,sensitized
same,binding enthalpy change,ERK2,about −20 kcal/mol
same,binding kinetics,ERK2 mutants; listed as SCH771984,retained slow association and dissociation kinetics; also recorded: still showed slow binding kinetics
same,sensitization by BRCA2 knockdown,HEK293T cells,sensitized
same,IC50,[1],104 nM
same,binding enthalpy change,ERK1 [2],about −20 kcal/mol
same,binding kinetics (association and dissociation),[3],fast association and dissociation rates
same,IC50,JNK3,632 nM
same,binding kinetics (association and dissociation),ERK1/2,slow binding kinetics
same,cell survival of BRCA2-deficient compared with BRCA2-complemented cells,V-C8 cells,significant reduction in cell survival
same,IC50,ERK1 [4],8.3 nM
Cc1cnc(Nc2ccc(F)cc2Cl)nc1-c1c[nH]c(C(=O)N[C@H](CO)c2cccc(Cl)c2)c1 [VTX-11e],binding kinetics,"ERK2 mutants; BLI, double mutants Y36Q/Y64K and Y36Q/Y64D",increase inhibitor off-rates further
same,binding kinetics,"ERK2 mutants; BLI, single mutants Y36Q and Y64K",significantly reduced inhibitor off-rates
same,sensitization by BRCA2 knockdown,HEK293T cells,sensitized
same,cell killing of RAD51-depleted relative to control cells,[5],significant increase in cell killing
same,binding kinetics (association and dissociation),ERK1/2,slow association and dissociation patterns
same,dissociation half-life,ERK1/2; estimated,35 to 46 min
same,cell survival of BRCA2-deficient compared with BRCA2-complemented cells,V-C8 cells,Significant differences in cell survival
Nc1[nH]nc2nnc(-c3c(-c4ccccc4)nn4ccccc34)cc12 [FR180204],pRSK1 inhibition,[6],not see a strong effect
same,binding kinetics (association and dissociation),ERK1/2,fast kinetic behaviours
"Nc1ncnc2c1c(I)cn2[C@@H]1O[C@H](CO)[C@@H](O)[C@H]1O [5-iTU, 5-iodotubercidin]",binding kinetics (association and dissociation),ERK1/2,fast kinetic behaviours
O=C(c1cc(Cc2n[nH]c(=O)c3ccccc23)ccc1F)N1CCN(C(=O)C2CC2)CC1 [olaparib],cell killing of RAD51-depleted relative to control cells,[5],specific elimination of RAD51-depleted cells
